Assay outcomes as filed in PubChem BioAssay.
In the library only some 1% were active in any assay of this set; here they are far more common.
PREPL inh – PREPL enzyme inhibitors, primary screen, biochemical, fluorescence polarization. AID 2751, 2010. inhibition, % at 5.96 µM. Prolyl endopeptidase-like (Homo sapiens), Q4J6C6. recombinant PREPL, fluorescence polarization activity-based probe. 320,000 compounds, 0.68% hits;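 note: 0% = enzyme with DMSO and 100% = wells lacking enzyme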
proCasp7 act – procaspase-7 activators, primary screen, counter-screen for procaspase-3 activator project, biochemical, absorbance, HTS, human | 330,000 compounds, 0.093% hits | AID 463210, 2010 | Caspase-7 (Homo sapiens), P55210 | recombinant procaspase-7, Ac-DEVD-pNA absorbance 405 nm; D23A/D198A/D206A triple mutant, cannot self-cleave; scale: DMSO 0, 5 µM enzyme 100 | activation, % at 8.5 µM;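 active = percent activation above the screen-wide mean plus 3 SD, cut at about 25% in these data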
Target sequence (P55210 whole entry D23A/D198A/D206A): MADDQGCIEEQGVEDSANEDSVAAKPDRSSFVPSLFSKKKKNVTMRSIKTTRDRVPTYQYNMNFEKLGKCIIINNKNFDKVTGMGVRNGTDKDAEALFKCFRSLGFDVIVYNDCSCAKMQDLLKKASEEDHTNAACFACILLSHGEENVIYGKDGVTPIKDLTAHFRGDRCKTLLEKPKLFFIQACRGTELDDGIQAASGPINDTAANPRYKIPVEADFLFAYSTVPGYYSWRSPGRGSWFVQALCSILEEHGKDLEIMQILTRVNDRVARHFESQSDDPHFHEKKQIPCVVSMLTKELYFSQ
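Assay system – Uncleavable procaspase-7 mutant enzyme · Quantity – 2 µM procaspase-7 mutant as dispensed · Times – 1 h preincubation, 2 h reaction · Dosing – single nominal 8.5 µM compound dose, 0.8% DMSO final · Buffer or medium – Zinc-free 50 mM HEPES buffer, pH 7.4, with NaCl and Triton X-100 · Detection – Epi-absorbance of released pNA at 405 nm, two timepoints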
LYPLA2 counter – LYPLA2 inhibitors, primary screen, counter-screen for PME1 inhibitor project, biochemical, fluorescence polarization, FP-Rh probe ABPP; AID 2177, 2009; Acyl-protein thioesterase 2 (Homo sapiens), O95372; inhibition, % at 5.9 µM; recombinant LYPLA2; 320,000 compounds, 0.38% hits;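 active = inhibition above the screen-wide mean plus 3 SD, limit set per campaign, cut at about 26% in these data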;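 note: 0% = LYPLA2 with DMSO and 100% = wells lacking LYPLA2 enzyme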
Target sequence (O95372 whole entry, looked up): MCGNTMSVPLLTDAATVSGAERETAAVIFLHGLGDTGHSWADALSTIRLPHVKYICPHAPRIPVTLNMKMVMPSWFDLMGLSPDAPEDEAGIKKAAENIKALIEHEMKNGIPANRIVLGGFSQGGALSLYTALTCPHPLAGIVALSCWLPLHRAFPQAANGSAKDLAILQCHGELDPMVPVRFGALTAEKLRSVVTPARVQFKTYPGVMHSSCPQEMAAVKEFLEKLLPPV
procasp3 activ – activators of human procaspase-3 D3A mutant, primary screen, biochemical, absorbance, PC-3 D3A mutant, single concentration; 330,000 compounds, 0.11% hits; activation, % at 8.5 µM; recombinant procaspase-3 D3A, Ac-DEVD-pNA absorbance 405 nm; AID 463141, 2010; Caspase-3 (Homo sapiens), P42574;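 active = activation above the mean of all tested compounds plus 3 SD, cut at about 21% in these data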;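 note: 0% = DMSO alone and 100% = DMSO wells spiked with extra 5 µM PC-3 D3A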
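Technique: 405 nm absorbance of p-nitroaniline, reads at 0 and 120 min; Test system: Procaspase-3 D3A mutant; Incubation: 1 h enzyme-compound preincubation, then 2 h substrate reaction, 25 °C; Repeats: singlicate, each compound tested once; Benchmarks: low control DMSO wells, high control DMSO plus 5 µM PC-3 D3A.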
LYPLA1 inh – LYPLA1 inhibitors, primary screen, counter-screen for PME1 inhibitor project, biochemical, fluorescence polarization, FP-Rh probe ABPP | recombinant LYPLA1 | 320,000 compounds, 0.16% hits | Acyl-protein thioesterase 1 (Homo sapiens), O75608 | inhibition, % at 5.9 µM;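 active = inhibition above the mean of all tested compounds plus 3 SD, set per campaign, cut at about 14% in these data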;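 note: inhibitors block serine hydrolase probe labeling of LYPLA1 so polarization falls; 0% = enzyme with DMSO and 100% = wells lacking LYPLA1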
Target sequence (O75608 whole entry, looked up): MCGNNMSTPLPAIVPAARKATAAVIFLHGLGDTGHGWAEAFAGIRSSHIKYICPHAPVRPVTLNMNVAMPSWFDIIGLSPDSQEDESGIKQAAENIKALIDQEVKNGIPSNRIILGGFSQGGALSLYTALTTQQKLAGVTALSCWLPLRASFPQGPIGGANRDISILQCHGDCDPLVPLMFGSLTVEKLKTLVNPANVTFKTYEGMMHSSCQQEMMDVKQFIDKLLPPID
PREPL confirm – human PREPL enzyme inhibitors, confirmation, biochemical, fluorescence polarization. shares compounds with PREPL inh. recombinant PREPL, fluorescence polarization activity probe. inhibition, % at 5.96 µM. 2,000 compounds, 67% hits. AID 2803, 2010;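 note: 0% = protein with DMSO and 100% = wells lacking protein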
An asterisk follows results filed as active; x = not tested or not shown. Cut-off read from the data, not from the text of the source, unless noted: active = inhibition above about 43%; inactive = the rest.

SMILES | PREPL inh | proCasp7 act | LYPLA2 counter | procasp3 activ | LYPLA1 inh | PREPL confirm
COc1cc(/C=N/NC(=O)C(=O)/C=C2\NC3(CCCC3)Cc3ccccc32)ccc1O | 30.1 | -13.0 | 2.4 | -6.8 | -1.9 | x
O=C(C1=C[C@H](c2ccccc2)C[C@H](OCc2ccc(CO)cc2)O1)N1CCOCC1 | 18.9 | -0.7 | -0.1 | 11.4 | -0.3 | x
Fc1ccc(-n2cc(-c3ccccc3)c3c(NN4CCOCC4)ncnc32)cc1 | 24.5 | -1.6 | 3.4 | 0.7 | 1.3 | x
COCCCNC(=O)/C(C#N)=C/c1c(N2CCN(c3ccc(OC)cc3)CC2)nc2c(C)cccn2c1=O | 50.7* | -1.6 | 8.3 | -1.6 | -2.1 | 51.8*
Cc1nc(S/C(=C/c2ccc(-c3ccc(C(=O)O)cc3)o2)C(=O)O)n[nH]1 | 4.9 | -11.3 | -3.7 | -9.2 | -2.6 | x
COc1ccc(-c2cc(-c3ccccc3O)[nH]n2)cc1OC | 25.7 | 11.4 | -11.2 | 6.2 | -10.8 | x
CNC(=O)c1ccc(-c2sc3nc(N4CCOCC4)c4c(c3c2N)CC(C)(C)OC4)o1 | 14.1 | -5.3 | 0.1 | -13.5 | 2.2 | x
C[C@H](CO)N1C[C@H](C)[C@@H](CN(C)C(=O)Nc2ccc(C(F)(F)F)cc2)Oc2ccc(NC(=O)c3ccncc3)cc2C1=O | 50.9* | 5.0 | x | -3.2 | x | 46.2*
CCOc1ccc(CNC(=O)CCCN2C(=O)C(c3ccccc3)Oc3cccnc32)cc1 (stereo not given) | -1.6 | 13.8 | 2.1 | 2.5 | -2.0 | x
c1cc2c(cc1CNc1ccc(N3CCOCC3)cc1)OCO2 | 57.5* | -13.8 | x | -7.0 | x | 34.4
C#CCOCCOCCOCCNc1nc(N2CCN(C(=O)[C@H]([C@@H](C)CC)n3cc([C@@H](N)Cc4ccc(O)cc4)nn3)CC2)nc(N2CCN(C(=O)[C@H](Cc3cc4ccccc4[nH]3)n3cc([C@@H](N)CC(C)C)nn3)CC2)n1 | 58.3* | -10.5 | 4.7 | -1.6 | 2.2 | 58.9*
CCOC(=O)c1c(C)nc(SC)c(C#N)c1-c1ccccc1 | 4.5 | 2.8 | 0.4 | 2.6 | 3.9 | x
C(=N\N1CCN(Cc2ccccc2)CC1)/c1ccc(-c2ccccc2)cc1 | 1.2 | -5.3 | 2.8 | -3.7 | 0.4 | x
Oc1nc(Nc2cccc(Cl)c2)sc1/C=C1\C=Nc2ccccc21 | 55.9* | -13.3 | -11.4 | -7.7 | -3.2 | 64.3*
COc1cc(/C=C2/C(=N)N3C(=NC2=O)SN=C3S(C)(=O)=O)ccc1OC(=O)c1ccco1 | 61.7* | 1.7 | 2.0 | 10.6 | -1.2 | 79.5*
COc1ccc2nc(Nc3ccc4c(c3)OCO4)sc2c1 | 15.7 | -4.8 | 10.7 | 2.2 | 2.2 | x
O=C(CSC1CC(=O)N(c2ccc(C(=O)O)cc2)C1=O)Nc1ccc2ccccc2c1 (stereo not given) | 17.2 | -4.7 | -3.6 | 0.4 | 0.3 | x
Cc1ccc2[nH]c3c(c2c1)CCc1cn[nH]c1-3 | 46.6* | -13.8 | 6.7 | -9.6 | -4.3 | 25.4
S=C(NCCCN1CCOCC1)N1CCN(c2nc(-c3ccc(Cl)cc3)cs2)CC1 | 43.7* | -1.6 | 0.9 | -1.3 | 0.8 | 43.0*
CCN1CCN(c2cc(C(C)(C)C)nc3c(-c4ccccc4)c(C)nn23)CC1 | 15.5 | 0.1 | 1.8 | -1.8 | -0.9 | x
CCOc1cc(/C=C2/C(=N)N3C(=NC2=O)SN=C3S(=O)(=O)CC)ccc1OC(=O)c1ccco1 | 35.6 | 5.7 | -1.1 | 3.0 | -3.3 | x
CCOc1cc(CNc2ccc(O)cc2)ccc1OCc1ccc(Cl)cc1Cl | 57.1* | -17.3 | 13.9 | 1.3 | 4.8 | 50.8*
CC(C)C[C@@H](C(=O)NC1CCN(Cc2ccccc2)CC1)N1C(=O)N2CCc3c([nH]c4ccccc34)[C@@]2(C)C1=O | 43.5* | -6.3 | 3.5 | 5.7 | -0.1 | 32.9
CCn1c(SCC(=O)N2CCc3ccccc3C2)nc2sc(C)c(C)c2c1=O | 44.4* | 5.9 | 0.6 | 2.5 | 2.6 | 42.5
CCOc1cc(CN2CCN(Cc3ccc(C)o3)C(CCO)C2)ccc1OC (stereo not given) | 12.7 | -2.8 | 9.2 | 0.4 | 1.0 | x
SMILES | PREPL inh | proCasp7 act | LYPLA2 counter | procasp3 activ | LYPLA1 inh | PREPL confirm
COc1cc(NC(=O)C2CC(c3ccc(Cl)cc3)=NO2)cc(OC)c1OC (stereo not given) | 44.3* | 7.0 | -2.7 | -0.2 | -3.5 | 37.7
CC(C)OC(=O)CSc1nc2c(cc1C#N)CCCCC2 | -0.2 | 0.7 | 2.1 | 3.4 | 3.2 | x
O=C(C1=C[C@@H](c2ccc(C(F)(F)F)cc2)C[C@@H](OCCCCO)O1)N1CCN(Cc2ccccc2)CC1 | 65.5* | 0.7 | 3.2 | 2.1 | -0.4 | 56.0*
CCn1c(O)c(/C=N/N=C/c2ccccc2)c2ccc(C3=NNC(=O)CC3)cc21 | 71.6* | -28.4 | 19.4 | -4.4 | 1.5 | 65.2*
NC(=O)CCn1c(C(=O)c2ccc(Cl)cc2)c2ccccc2[n+]1[O-] | -8.1 | -13.4 | -2.0 | -2.7 | -2.9 | x
Cc1nn(-c2ccc(Br)cc2)c(=O)c2ccccc12 | 74.8* | -2.1 | 8.4 | -2.6 | 1.8 | 1.9
COc1nc(N)c(S(=O)(=O)c2ccc(C)cc2)cc1C#N | -1.0 | 4.5 | -6.0 | 11.1 | -2.3 | x
CCC[C@@H](CN1CCC[C@H]1CN1C(N)=NC[C@@H]1Cc1ccccc1)N1C[C@@H]([C@H](C)CC)N(CCCC2CCCC2)C1=N | 53.8* | 10.5 | x | -5.5 | x | 51.7*
CCN(CC(=O)Nc1ccc(C(=O)OC)cc1)Cc1ccccc1 | -4.5 | -10.1 | 3.0 | -13.4 | 7.7 | x
CC(C)(C)[C@H]1C=C(C(=O)N2CCN(Cc3ccc4c(c3)OCO4)CC2)O[C@@H](OCCCCO)C1 | 44.0* | -12.3 | 4.9 | 6.4 | 1.3 | 43.0
COC(=O)c1ccc(N2CCN(c3ccccc3)CC2)c(NC(=O)C2CC2)c1 | 50.2* | 4.4 | 4.4 | 0.7 | -0.5 | 39.4
CC(=O)c1ccc(Nc2c3c(c(C#N)c4nc5ccccc5n24)CCC3)cc1 | 3.7 | -5.5 | 1.8 | 10.4 | 3.1 | x
CCc1c(C)nc2cc(-c3ccc(OC)c(OC)c3)nn2c1N1CCCC1 | 45.3* | -2.8 | 10.6 | 5.3 | 2.9 | 38.1
CCCCN(C(=O)c1ccc2c(c1)NC(=O)CS2)c1ccccc1 | 15.3 | -1.2 | 2.4 | -3.7 | -1.1 | x
Fc1ccc2nc3c(nc2c1)CCCC3 | 1.1 | -3.0 | 4.8 | -0.2 | 1.9 | x
Cc1ccsc1/C=N/N=C1\C(=O)Nc2ccccc21 | 52.9* | 15.8 | 0.6 | -7.9 | 3.0 | 51.6*
CCNc1nc(C#N)nc2c1ncn2-c1cc(F)cc(F)c1 | 13.3 | 9.5 | -4.2 | 1.4 | -4.6 | x
NC(=O)[C@@H]1CCCN1Cc1nc(Cc2ccccc2F)no1 | -3.4 | 6.0 | 0.9 | 3.2 | 1.8 | x
